The source made the active and inactive calls. The calls are words filed in the database; no cut-off is given here.

The source of these data is ChEMBL document CHEMBL1139420, “Antibacterial profile against drug-resistant Staphylococcus epidermidis clinical strain and structure-activity relationship studies of 1H-pyrazolo[3,4-b]pyridine and thieno[2,3-b]pyridine derivatives” (Bioorg Med Chem, 2008).

In data set [1] the test system is Staphylococcus epidermidis. Put plainly: Antibacterial activity against drug-resistant Staphylococcus epidermidis clinical isolate assessed as inhibition zone diameter after 24 hrs by antibacterial susceptibility test. The format is functional.
Data set [2] deals with Enterococcus faecalis. Put plainly: Antibacterial activity against drug-resistant Enterococcus faecalis clinical isolate assessed as inhibition zone diameter after 24 hrs by antibacterial susceptibility test. In kind it is functional, organism-based.
Data set [3] in a line: Cytotoxicity against human PBMC assessed as cell viability at 700 uM after 3 to 5 days by XTT method. The format is cell-based. Conditions: PBMC (peripheral blood mononuclear cells), read-out: Activity. In a few lines:
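Human PBMCs from healthy donors isolated by density gradient from buffy coats, kept in RPMI 1640 with 10% heat-inactivated FBS, penicillin, streptomycin, 2 mM glutamine, 10 mM Hepes; stimulated 2–3 days with 5 µg/mL PHA, then kept with 5 U/mL IL-2. Compound at 700 µM, 5% CO2, 37 °C; XTT added, OD 450 nm after 2 h; duplicate, at least three times.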
(In general: Formazan colour is commonly taken as a measure of viable cells.)

Data set [4] has as its system Proteus mirabilis. As to the kind of experiment: Antibacterial activity against drug-resistant Proteus mirabilis clinical isolate assessed as inhibition zone diameter after 24 hrs by antibacterial susceptibility test. In kind it is functional, organism-based.
Data set [5] relates to Serratia marcescens. As to the kind of experiment: Antibacterial activity against drug-resistant Serratia marcescens clinical isolate assessed as inhibition zone diameter after 24 hrs by antibacterial susceptibility test. In kind it is functional, organism-based.
For data set [6], the system named is Klebsiella pneumoniae. Put plainly: Antibacterial activity against drug-resistant Klebsiella pneumoniae clinical isolate assessed as inhibition zone diameter after 24 hrs by antibacterial susceptibility test. The format is functional, organism-based.
Data set [7] has as its system Pseudomonas aeruginosa. Put plainly: Antibacterial activity against drug-resistant Pseudomonas aeruginosa clinical isolate assessed as inhibition zone diameter after 24 hrs by antibacterial susceptibility test. The format is functional, organism-based.
Data set [8] deals with Escherichia coli. Put plainly: Antibacterial activity against drug-resistant Escherichia coli clinical isolate assessed as inhibition zone diameter after 24 hrs by antibacterial susceptibility test. The format is functional, organism-based.
The subject of data set [9] is Acinetobacter calcoaceticus. As to the kind of experiment: Antibacterial activity against drug-resistant Acinetobacter calcoaceticus clinical isolate assessed as inhibition zone diameter after 24 hrs by antibacterial susceptibility test. In kind it is functional, organism-based.
For data set [10], the system named is Enterobacter cloacae. Put plainly: Antibacterial activity against drug-resistant Enterobacter cloacae clinical isolate assessed as inhibition zone diameter after 24 hrs by antibacterial susceptibility test. In kind it is functional, organism-based.

As for `Cc1cccc(Nc2c(C(=O)O)cnc3sccc23)c1`, the “inhibition zone (IZ)” value in data set [1] is listed as 0 mm. The outcome in [2], in data set [4], in [5], in data set [6], in data set [7] and in data set [8] was inactive. For the same compound, the outcome in [9] and in data set [10] was inactive. The viability at 700 µM in [3] worked out at 100%.

For the compound `Cc1ccc(Nc2c(C(=O)O)cnc3c2cnn3-c2ccccc2)cc1`, in [1], the “inhibition zone (IZ)” value amounted to 0 mm. In addition, the outcome in [2], in data set [4], in data set [5], in [6], in data set [7] and in data set [8] was inactive. In addition, the outcome in [9] and in data set [10] was inactive. For the same compound, the viability at 700 µM in [3] was determined as 100%.

For `O=C(O)c1cnc2sccc2c1Nc1ccccc1`, the “inhibition zone (IZ)” value in [1] stood at 0 mm. For the same compound, the result in data set [2], in [4], in data set [5], in data set [6], in data set [7] and in data set [8] was inactive. For the same compound, the outcome in data set [9] and in data set [10] was inactive. For the same compound, in data set [3], the viability at 700 µM was determined as 100%.

For the compound `COc1ccc(Nc2c(C(=O)O)cnc3c2cnn3-c2ccccc2)cc1`, in data set [1], the “inhibition zone (IZ)” value was 0 mm. Further, the result in data set [2], in data set [4], in data set [5], in data set [6], in [7] and in data set [8] was inactive. The outcome in data set [9] and in data set [10] was inactive. Moreover, the viability at 700 µM in [3] turned out to be 100%.

Turning to `O=C(O)c1cnc2c(cnn2-c2ccccc2)c1Nc1ccc(Cl)cc1`, in data set [1], the “inhibition zone (IZ)” value is recorded as 0 mm. Also, the outcome in data set [2], in data set [4], in data set [5], in data set [6], in [7] and in data set [8] was inactive. Besides, the outcome in [9] and in [10] was inactive. In addition, the viability at 700 µM in data set [3] was determined as 100%.

Consider `COc1cccc(Nc2c(C(=O)O)cnc3sccc23)c1`, for which the “inhibition zone (IZ)” value in [1] is on record as 0 mm. In addition, the result in data set [2], in [4], in data set [5], in data set [6], in data set [7] and in data set [8] was inactive. For the same compound, the outcome in data set [9] and in [10] was inactive. Further, the viability at 700 µM in data set [3] was 100%.

For `O=C(O)c1cnc2sccc2c1Nc1ccc([N+](=O)[O-])cc1`, in [1], the “inhibition zone (IZ)” value is 0 mm. Moreover, the outcome in data set [2], in [4], in [5], in data set [6], in data set [7] and in data set [8] was inactive. Also, the result in data set [9] and in data set [10] was inactive. Also, the viability at 700 µM in [3] was 100%.

For the compound `O=C(O)c1cnc2c(cnn2-c2ccccc2)c1Nc1cccc([N+](=O)[O-])c1`, the “inhibition zone (IZ)” value in data set [1] is given as 12 mm. In addition, the result in data set [2], in data set [4], in data set [5], in data set [6], in data set [7] and in data set [8] was inactive. Moreover, the result in [9] and in [10] was inactive. In addition, the viability at 700 µM in data set [3] is 100%.

Regarding `O=C(O)c1cnc2sccc2c1Nc1ccc(Cl)cc1`, the “inhibition zone (IZ)” value in data set [1] was 0 mm. In addition, the outcome in data set [2], in [4], in data set [5], in [6], in data set [7] and in data set [8] was inactive. The outcome in data set [9] and in data set [10] was inactive. Besides, the viability at 700 µM in data set [3] came to 100%.

With `O=C(O)c1cnc2c(cnn2-c2ccccc2)c1Nc1ccccc1`, the “inhibition zone (IZ)” value in [1] is listed as 0 mm. The outcome in [2], in data set [4], in data set [5], in data set [6], in [7] and in data set [8] was inactive. The outcome in [9] and in [10] was inactive. For the same compound, the viability at 700 µM in data set [3] stood at 91%.

Take `O=C(O)c1cnc2sccc2c1Nc1cccc(Cl)c1`: the “inhibition zone (IZ)” value in data set [1] stood at 0 mm. The outcome in data set [2], in data set [4], in [5], in data set [6], in [7] and in data set [8] was inactive. Further, the result in [9] and in [10] was inactive. In addition, the viability at 700 µM in [3] is 100%.

As to `Cc1ccc(Nc2c(C(=O)O)cnc3sccc23)cc1`, the “inhibition zone (IZ)” value in data set [1] is 0 mm. The outcome in data set [2], in data set [4], in [5], in [6], in data set [7] and in data set [8] was inactive. Further, the outcome in data set [9] and in [10] was inactive. Moreover, in [3], the viability at 700 µM is 100%.

As to `O=C(O)c1cnc2c(cnn2-c2ccccc2)c1Nc1ccc(Br)cc1`, in data set [1], the “inhibition zone (IZ)” value is reported as 10 mm. The outcome in [2], in data set [4], in data set [5], in data set [6], in data set [7] and in data set [8] was inactive. Besides, the outcome in data set [9] and in data set [10] was inactive. In addition, the viability at 700 µM in [3] turned out to be 92%.

In the case of `CN[C@H](CC(C)C)C(=O)N[C@H]1C(=O)N[C@@H](CC(N)=O)C(=O)N[C@H]2C(=O)N[C@H]3C(=O)N[C@H](C(=O)N[C@H](C(=O)O)c4cc(O)cc(O)c4-c4cc3ccc4O)[C@H](O)c3ccc(c(Cl)c3)Oc3cc2cc(c3O[C@@H]2O[C@H](CO)[C@@H](O)[C@H](O)[C@H]2O[C@H]2C[C@](C)(N)[C@H](O)[C@H](C)O2)Oc2ccc(cc2Cl)[C@H]1O` [VANCOMYCIN], the “inhibition zone (IZ)” value in data set [1] stood at 15 mm.
